Experimental data taken from ChEMBL document CHEMBL2321699, “Discovery of O-Alkylamino Tethered Niclosamide Derivatives as Potent and Orally Bioavailable Anticancer Agents” (ACS Med Chem Lett, 2013).
pIC50: −log10 of the molar value. Values after ≈ are worked out from the molar mass of the structure shown. Active and inactive are the calls of the source. No cut-off for these calls is given here.

Tests used:
ASPC1 = assay: Cytotoxicity against human AsPC1 cells after 72 hrs by MTS assay; format: functional, cell-based; details: ASPC1, 72 h
How it was run: (§1)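 Cell proliferation of MCF-7, MDA-MB-231, AsPC1 and Panc-1 measured by MTS assay; IC50 in μM.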

MCF7 = assay: Cytotoxicity against human ER positive MCF7 cells after 72 hrs by MTS assay; format: functional, cell-based; details: MCF7, 72 h; how it was run: as §1
PANC-1 = assay: Cytotoxicity against human PANC1 cells after 72 hrs by MTS assay; format: functional, cell-based; details: PANC-1, 72 h; how it was run: as §1
MDA-MB-231 [1] = assay: Cytotoxicity against human ER negative MDA-MB-231 cells after 72 hrs by MTS assay; format: functional, cell-based; details: MDA-MB-231, 72 h; how it was run: as §1
MDA-MB-231 [2] = assay: Antitumor activity against human ER negative MDA-MB-231 cells xenografted in nude mouse assessed as inhibition of tumor growth at 7.5 mg/kg, ip qd for 5 days; format: functional, organism-based; set-up: dose 7.5 mg/kg
How it was run: (§2)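 MDA-MB-231 xenografts in mice; tumor growth followed after intraperitoneal or oral dosing, doses as listed per line.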

[3] = molecular target: Signal transducer and activator of transcription 3 (Homo sapiens) (UniProt P40763); assay: Inhibition of STAT3 in human ER negative MDA-MB-231 cells assessed as reduction of phosphorylated STAT3 at Tyr-705 level at 1 to 10 uM after 24 hrs by Western blot analysis; format: cell-based
Signal transducer and activator of transcription 3 (Homo sapiens), sequence (P40763 whole entry): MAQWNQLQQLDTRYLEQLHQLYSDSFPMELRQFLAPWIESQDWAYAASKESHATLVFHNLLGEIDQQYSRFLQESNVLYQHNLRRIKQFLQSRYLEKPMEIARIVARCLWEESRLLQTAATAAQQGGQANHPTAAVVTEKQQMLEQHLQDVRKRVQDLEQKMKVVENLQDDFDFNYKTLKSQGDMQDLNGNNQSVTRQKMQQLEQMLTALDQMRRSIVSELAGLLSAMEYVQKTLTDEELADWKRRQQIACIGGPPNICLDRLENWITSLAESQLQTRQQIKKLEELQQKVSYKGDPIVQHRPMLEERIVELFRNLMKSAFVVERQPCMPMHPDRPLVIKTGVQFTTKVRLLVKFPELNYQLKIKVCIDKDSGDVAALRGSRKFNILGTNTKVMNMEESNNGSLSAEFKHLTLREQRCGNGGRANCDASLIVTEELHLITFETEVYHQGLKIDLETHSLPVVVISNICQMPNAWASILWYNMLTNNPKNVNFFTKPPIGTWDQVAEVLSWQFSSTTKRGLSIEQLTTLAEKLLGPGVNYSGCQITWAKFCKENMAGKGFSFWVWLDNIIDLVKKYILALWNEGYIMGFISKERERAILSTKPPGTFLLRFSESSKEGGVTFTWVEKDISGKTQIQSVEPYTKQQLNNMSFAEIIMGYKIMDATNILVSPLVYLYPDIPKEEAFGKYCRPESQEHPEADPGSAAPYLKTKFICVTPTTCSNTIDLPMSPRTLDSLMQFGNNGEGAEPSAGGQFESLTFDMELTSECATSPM
How it was run: (§3)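 MDA-MB-231 cells treated with a series of doses for 24 h; total STAT3 and Tyr-705-phosphorylated STAT3 detected by Western blot.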

MDA-MB-231 [4] = assay: Antitumor activity against human ER negative MDA-MB-231 cells xenografted in nude mouse assessed as inhibition of tumor growth at 25 mg/kg, po qd for 5 days; format: functional, organism-based; set-up: dose 25 mg/kg; how it was run: as §2
MDA-MB-231 [5] = assay: Antiproliferative activity against human ER negative MDA-MB-231 cells at 10 to 20 uM after 24 hrs by MTT assay; format: functional, cell-based
How it was run: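 MDA-MB-231 cells exposed 24 h; proliferation read by MTT assay.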

MDA-MB-231 [6] = assay: Antiproliferative activity against human ER negative MDA-MB-231 cells at 1 to 10 uM after 48 hrs by light microscopic analysis; format: functional, cell-based
How it was run: (§4)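 MDA-MB-231 cells treated 48 h at 1, 5 and 10 μM; cell morphology, growth and apoptotic features examined under light microscopy.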

MDA-MB-231 [7] = assay: Induction of apoptosis in human ER negative MDA-MB-231 cells assessed as down regulation of cycline D1 at 1 to 10 uM after 48 hrs; format: functional, cell-based
[8] = molecular target: Signal transducer and activator of transcription 3 (Homo sapiens) (UniProt P40763); assay: Inhibition of STAT3 promoter activity in human ER negative MDA-MB-231 cells at 10 uM after 24 hrs by dual luciferase reporter assay; format: cell-based
How it was run: (§5)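 MDA-MB-231 cells pretreated 24 h at various concentrations, then transiently transfected with pSTAT3-Luc vector; STAT3 promoter activity by dual luciferase reporter assay, expressed relative to control.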

[9] = molecular target: Signal transducer and activator of transcription 3 (Homo sapiens) (UniProt P40763); assay: Inhibition of STAT3 promoter activity in human ER negative MDA-MB-231 cells after 24 hrs by dual luciferase reporter assay; format: cell-based; how it was run: as §5
MDA-MB-231 [10] = assay: Induction of apoptosis in human ER negative MDA-MB-231 cells using annexin-V staining at 1 to 10 uM after 48 hrs by flow cytometry; format: functional, cell-based
How it was run: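 Apoptosis in MDA-MB-231 cells measured by annexin V staining with flow cytometry across a dose range.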

[11] = molecular target: Signal transducer and activator of transcription 3 (Homo sapiens) (UniProt P40763); assay: Inhibition of STAT3 promoter activity in human ER negative MDA-MB-231 cells at 20 uM after 24 hrs by dual luciferase reporter assay; format: cell-based; how it was run: as §5
MDA-MB-231 [12] = assay: Induction of apoptosis in human ER negative MDA-MB-231 cells assessed as cleavage of caspase-3 at 1 to 10 uM after 48 hrs; format: functional, cell-based
MDA-MB-231 [13] = assay: Induction of apoptosis in human ER negative MDA-MB-231 cells at 1 to 10 uM after 48 hrs by light microscopic analysis; format: functional, cell-based; how it was run: as §4
MDA-MB-231 [14] = assay: Induction of apoptosis in human ER negative MDA-MB-231 cells assessed as cleavage of caspase-3 after 48 hrs; format: functional, cell-based
[15] = molecular target: Signal transducer and activator of transcription 3 (Homo sapiens) (UniProt P40763); assay: Inhibition of STAT3 in human ER negative MDA-MB-231 cells assessed as reduction of total STAT3 level at 1 to 10 uM after 24 hrs by Western blot analysis; format: cell-based; how it was run: as §3
MDA-MB-231 [16] = assay: Induction of morphological changes in human ER negative MDA-MB-231 cells at 1 to 10 uM after 48 hrs by light microscopic analysis; format: functional, cell-based; how it was run: as §4
[17] = Solubility of the compound in water; format: physicochemical
MDA-MB-231 [18] = assay: Antitumor activity against human ER negative MDA-MB-231 cells xenografted in nude mouse assessed as inhibition of tumor growth at 12.5 mg/kg, ip qd for 5 days; format: functional, organism-based; set-up: dose 12.5 mg/kg; how it was run: as §2
MDA-MB-231 [19] = assay: Antitumor activity against human ER negative MDA-MB-231 cells xenografted in nude mouse assessed as inhibition of tumor growth at 75 mg/kg, po qd for 5 days; format: functional, organism-based; set-up: dose 75 mg/kg; how it was run: as §2

Row | Compound | pIC50 (ASPC1) | pIC50 (MCF7) | pIC50 (PANC-1) | pIC50 (MDA-MB-231 [1]) | also measured
1 | NCCCOc1ccc(Cl)cc1C(=O)Nc1ccc([N+](=O)[O-])cc1Cl | 5.38 | 5.51 | 5.51 | 5.58 | 
2 | CS(=O)(=O)Nc1ccc(NC(=O)c2cc(Cl)ccc2OC2CCNCC2)c(Cl)c1 |  | < 5.00 |  | < 5.00 | 
3 | NCCOc1ccc(Cl)cc1C(=O)Nc1ccc([N+](=O)[O-])cc1Cl | 5.72 | 6.04 | 5.97 | 5.79 | TGI (MDA-MB-231 [2]): Active; inhibition [3]: Active; TGI (MDA-MB-231 [4]): Active; Activity (MDA-MB-231 [5]): Active; Activity (MDA-MB-231 [6]): Active; Activity (MDA-MB-231 [7]): Active; inhibition [8]: 32%; Activity [9]: Active; inhibition [9]: Dose-dependent effect; Activity (MDA-MB-231 [10]): Active; inhibition [11]: 62%; Activity (MDA-MB-231 [12]): Active; Activity (MDA-MB-231 [13]): Active; Activity (MDA-MB-231 [14]): Dose-dependent effect; inhibition [15]: Active; Activity (MDA-MB-231 [16]): Active
4 | CC(=O)Nc1ccc(NC(=O)c2cc(Cl)ccc2OC2CCNCC2)c(Cl)c1 |  | < 5.00 |  | 5.23 | 
5 | NCCCCCOc1ccc(Cl)cc1C(=O)Nc1ccc([N+](=O)[O-])cc1Cl | 5.68 | 5.46 | 5.33 | 5.51 | 
6 | CN(C)CCOc1ccc(Cl)cc1C(=O)Nc1ccc([N+](=O)[O-])cc1Cl |  | < 5.00 |  | < 5.00 | 
7 | O=C(Nc1ccc([N+](=O)[O-])cc1Cl)c1cc(Cl)ccc1OCCF |  | < 5.00 |  | < 5.00 | 
8 | O=C(Nc1ccc([N+](=O)[O-])cc1Cl)c1cc(Cl)ccc1OC1CCNCC1 [listing 1 of 2 here] | 5.56 | 6.60 | 6.27 | 6.54 | 
9 | CN1CCN(CCOc2ccc(Cl)cc2C(=O)Nc2ccc([N+](=O)[O-])cc2Cl)CC1 |  | < 5.00 |  | < 5.00 | 
10 | O=C(Nc1ccc([N+](=O)[O-])cc1Cl)c1cc(Cl)ccc1OC1CCNCC1 [listing 2 of 2 here] |  |  |  |  | Activity (MDA-MB-231 [6]): Active; Activity (MDA-MB-231 [13]): Active; Activity (MDA-MB-231 [16]): Active
11 | O=C(Nc1ccc([N+](=O)[O-])cc1Cl)c1cc(Cl)ccc1OCCN1CCNCC1 |  | 4.91 |  | 5.06 | 
12 | O=C(Nc1ccc([N+](=O)[O-])cc1Cl)c1cc(Cl)ccc1OCCN1CCOCC1 | 4.14 | 5.01 | < 5.00 | 4.74 | 
13 | NCCOCCOc1ccc(Cl)cc1C(=O)Nc1ccc([N+](=O)[O-])cc1Cl | < 5.00 | 5.03 | < 5.00 | 5.28 | 
14 | CN1CCC(Oc2ccc(Cl)cc2C(=O)Nc2ccc([N+](=O)[O-])cc2Cl)CC1 | 5.45 | 5.39 | < 5.00 | 5.57 | 
15 | NCCCCOc1ccc(Cl)cc1C(=O)Nc1ccc([N+](=O)[O-])cc1Cl | 5.13 | 5.43 | < 5.00 | 5.63 | 
16 | Cl.O=C(Nc1ccc([N+](=O)[O-])cc1Cl)c1cc(Cl)ccc1OC1CCNCC1 |  |  |  |  | solubility ([17]; buffer): 248 µg/mL
17 | O=C(Nc1ccc([N+](=O)[O-])cc1Cl)c1cc(Cl)ccc1OCCN1CCCCC1 |  | < 5.00 |  | < 5.00 | 
18 | O=C(Nc1ccc([N+](=O)[O-])cc1Cl)c1cc(Cl)ccc1O [NICLOSAMIDE] | 5.83 | 5.97 | 5.76 | 6.10 | inhibition [3]: Active; Activity (MDA-MB-231 [5]): Active; Activity (MDA-MB-231 [6]): Active; inhibition [8]: Active; Activity [9]: Active; inhibition [11]: Active; solubility ([17]; water, read-out: solubility): 0.23 µg/mL (≈ 0.703 µM); Activity (MDA-MB-231 [13]): Active; Activity (MDA-MB-231 [14]): Dose-dependent effect; TGI (MDA-MB-231 [18]): Active; inhibition [15]: Active; Activity (MDA-MB-231 [16]): Active; TGI (MDA-MB-231 [19]): Active
